The source made the active and inactive calls. No cut-off for these calls is given here.
Experiments:
[1] = species: Oryctolagus cuniculus; assay: Displacement of [3H]estradiol from rabbit estrogen receptor after 24 hrs at 0.1 nM to 10 mM
Procedure, shortened: (§1)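 Uterine cytosol from TE buffer (Tris-HCl, 1 mM EDTA, pH 7.4) homogenate by ultracentrifugation. Competitor 0.1 nM–10 mM with constant label ([3H]estradiol 6000 cpm or [3H]progesterone 20000 cpm), 24 h at 4 °C, started by cytosol addition. Bound label isolated; RBA derived against unlabeled estradiol or progesterone standard curves.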

[2] = biological target: T1, Progesterone receptor (Oryctolagus cuniculus) (UniProt P06186); assay: Displacement of [3H]progesterone from rabbit progesterone receptor after 24 hrs at 0.1 nM to 10 mM; procedure, shortened: as §1
T1 sequence (whole entry): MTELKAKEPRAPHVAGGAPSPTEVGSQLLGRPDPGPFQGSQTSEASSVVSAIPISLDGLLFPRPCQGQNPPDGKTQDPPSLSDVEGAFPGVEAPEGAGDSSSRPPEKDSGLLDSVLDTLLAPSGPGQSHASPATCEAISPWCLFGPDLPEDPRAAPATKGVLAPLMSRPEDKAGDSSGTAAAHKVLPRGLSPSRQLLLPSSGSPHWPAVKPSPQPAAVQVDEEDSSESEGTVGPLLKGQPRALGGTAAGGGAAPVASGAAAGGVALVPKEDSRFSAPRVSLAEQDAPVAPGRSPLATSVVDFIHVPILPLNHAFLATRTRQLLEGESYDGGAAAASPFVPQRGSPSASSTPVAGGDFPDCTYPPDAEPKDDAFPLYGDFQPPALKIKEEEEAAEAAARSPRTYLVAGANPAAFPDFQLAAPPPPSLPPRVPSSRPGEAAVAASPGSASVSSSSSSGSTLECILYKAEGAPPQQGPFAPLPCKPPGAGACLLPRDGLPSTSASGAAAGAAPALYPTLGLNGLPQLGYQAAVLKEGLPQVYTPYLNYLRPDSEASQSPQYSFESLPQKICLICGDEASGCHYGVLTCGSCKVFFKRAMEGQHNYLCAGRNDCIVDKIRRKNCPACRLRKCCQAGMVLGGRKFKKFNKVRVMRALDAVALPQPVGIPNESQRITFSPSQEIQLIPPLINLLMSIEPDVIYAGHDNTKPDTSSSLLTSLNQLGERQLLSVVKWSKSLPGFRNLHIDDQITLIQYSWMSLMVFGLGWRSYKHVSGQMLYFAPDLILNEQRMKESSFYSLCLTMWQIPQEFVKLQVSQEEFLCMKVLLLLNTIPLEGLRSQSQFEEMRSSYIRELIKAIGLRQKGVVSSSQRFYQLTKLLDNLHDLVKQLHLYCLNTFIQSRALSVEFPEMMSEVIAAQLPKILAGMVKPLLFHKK

[3] = tested on: Rattus norvegicus; assay: Antifertility activity in Sprague-Dawley rat assessed as no implantation at 10 mg/kg/day, sc administered for 5 days measured on day 10; format: functional, organism-based
Procedure, shortened: (§2)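 Mated females dosed in sesame oil (0.1 mL) over 5 days from day 0 of pregnancy (sperm-positive day). Autopsy on day 10 of presumptive pregnancy; normal and resorbing fetuses counted. ED100 = dose (mg/kg/day) giving no implantation sites.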

[4] = tested on: Rattus norvegicus; assay: Antiandrogenic activity in rat assessed as inhibition of androgen stimulation of seminal vesicle at 30 mg/kg/day, sc; format: functional, organism-based
Procedure, shortened: (§3)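 Immature, castrated male rats; test compound assessed for ability to inhibit androgen stimulation of seminal vesicle, ventral prostate and levator ani weight.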

[5] = tested on: Rattus norvegicus; assay: Antiuterotropic activity in rat assessed as D-estradiol-induced increase in uterine weight inhibition of at 5 mg/kg/day, sc administered for 3 days; format: functional, organism-based
Procedure, shortened: (§4)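 Immature female rats, 45–55 g, given estradiol together with test compound daily for three consecutive days as sesame oil suspension (0.1 mL); vehicle-only controls. Uteri excised, cleaned and weighed to nearest 0.2 mg the day after last treatment.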

[6] = tested on: Rattus norvegicus; assay: Antifertility activity in Sprague-Dawley rat assessed as no implantation at 4 mg/kg/day, sc administered for 5 days measured on day 10; format: functional, organism-based; procedure, shortened: as §2
[7] = tested on: Rattus norvegicus; assay: Uterotropic activity in rat at 1 mg/kg/day, sc administered for 3 days relative to ethynylestradiol; conditions: Uterus
[8] = tested on: Rattus norvegicus; assay: Antiandrogenic activity in rat assessed as inhibition of androgen stimulation of ventral prostate at 30 mg/kg/day, sc; format: functional, organism-based; conditions: Prostate gland; procedure, shortened: as §3
[9] = tested on: Rattus norvegicus; assay: Antiandrogenic activity in rat assessed as inhibition of androgen stimulation of levator ani weight at 30 mg/kg/day, sc; format: functional, organism-based; procedure, shortened: as §3
[10] = tested on: Rattus norvegicus; assay: Uterotropic activity in sc dosed rat administered for 3 days relative to estradiol; format: functional, Uterus
Procedure, shortened: (§5)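 Immature female rats, 45–55 g, dosed daily for 3 days with sesame oil suspension (0.1 mL); vehicle controls. Uteri removed, cleaned, weighed (nearest 0.2 mg) next day. Expressed as percent activity relative to estradiol (sc) or ethynylestradiol (oral).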

[11] = tested on: Rattus norvegicus; assay: Antifertility activity in sc dosed Sprague-Dawley rat assessed as no implantation administered for 5 days measured on day 10; format: functional; procedure, shortened: as §2
[12] = tested on: Oryctolagus cuniculus; assay: Antiprogestational activity in Clauberg rabbit at 10 mg/kg/day, sc; format: functional, organism-based
Procedure, shortened: (§6)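 Immature rabbit (Clauberg); uterine stimulation measured for progestational activity, and its antagonism for antiprogestational activity.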

[13] = tested on: Oryctolagus cuniculus; assay: Progestational activity in Clauberg rabbit at 10 mg/kg/day, sc; format: functional, organism-based; procedure, shortened: as §6
[14] = tested on: Rattus norvegicus; assay: Antiuterotropic activity in rat assessed as D-estradiol-induced increase in uterine weight inhibition of at 10 ug/kg/day, po administered for 3 days; format: functional, organism-based; procedure, shortened: as §4
[15] = tested on: Rattus norvegicus; assay: Antifertility activity in Sprague-Dawley rat assessed as no implantation at 6.8 mg/kg/day, po administered for 5 days measured on day 10; format: functional, organism-based; procedure, shortened: as §2
[16] = tested on: Rattus norvegicus; assay: Uterotropic activity in po dosed rat administered for 3 days relative to ethynylestradiol; format: functional, Uterus; procedure, shortened: as §5
[17] = tested on: Oryctolagus cuniculus; assay: Antiprogestational activity in Clauberg rabbit at 10 mg/kg/day, po; format: functional, organism-based; procedure, shortened: as §6
[18] = tested on: Oryctolagus cuniculus; assay: Progestational activity in Clauberg rabbit at 10 mg/kg/day, po; format: functional, organism-based; procedure, shortened: as §6
[19] = tested on: Oryctolagus cuniculus; assay: Progestational activity in Clauberg rabbit at 20 mg/kg/day, sc; format: functional, organism-based; procedure, shortened: as §6
[20] = tested on: Oryctolagus cuniculus; assay: Antiprogestational activity in Clauberg rabbit at 20 mg/kg/day, sc; format: functional, organism-based; procedure, shortened: as §6

## COc1ccc2c(c1)CC[C@H]1C[C@@]3(C)C(=CC[C@@H]3OC(C)=O)C=C21
[1]
  RBA: < 0.025
[2]
  RBA: < 0.4
[3]
  Activity: inactive

## C[C@]12C[C@@H]3CCC4=C(CCC(=O)C4)[C@@H]3C[C@@H]1CC[C@@H]2O
[4]
  Activity: inactive
[5]
  Activity: inactive
[1]
  RBA: < 0.085
[6]
  Activity: inactive
[2]
  RBA: < 0.4
[7]
  Activity: inactive
[8]
  Activity: inactive
[9]
  Activity: inactive

## C[C@]12C[C@@H]3CCc4cc(O)ccc4[C@@H]3C[C@@H]1CC[C@@H]2O
[10]
  relative binding affinity (RBA): 0.02
[1]
  RBA: 2.9
[11]
  ED100: 1 mg/kg/day

## CC(=O)[C@H]1CC[C@H]2C[C@@H]3[C@@H](CCC4CC(=O)C=C[C@H]43)C[C@@]21C (stereo partly specified)
[12]
  Activity: inactive
[13]
  Activity: inactive
[2]
  RBA: 1.9

## C[C@]12C[C@@H]3CCC4=CC(=O)CC[C@H]4[C@@H]3C[C@@H]1CC[C@@H]2O
[4]
  Activity: inactive
[5]
  Activity: inactive
[1]
  RBA: 0.06
[6]
  Activity: inactive
[2]
  RBA: < 0.4
[7]
  Activity: inactive
[8]
  Activity: inactive
[9]
  Activity: inactive

## C#C[C@]1(O)CC[C@H]2C[C@H]3c4ccc(O)cc4CC[C@H]3C[C@@]21C
[1]
  RBA: 4.4
[14]
  Activity: inactive
[15]
  Activity: inactive
[2]
  RBA: < 0.4
[16]
  relative binding affinity (RBA): 0.18

## C#C[C@]1(O)CC[C@H]2C[C@@H]3[C@@H](CCC4=CC(=O)CC[C@H]43)C[C@@]21C
[17]
  Activity: inactive
[2]
  RBA: 2
[18]
  Activity: inactive

## CC(=O)[C@H]1CC[C@H]2C[C@@H]3[C@@H](CCC4=CC(=O)CC[C@H]43)C[C@@]21C
[19]
  Activity: inactive
[2]
  RBA: 1.2
[20]
  Activity: inactive
